# Laboratory results published in ChEMBL document CHEMBL1158683, “Cytotoxic sesquiterpenoids from Ratibida columnifera” (1999).
# Activity calls are given as the source filed them. The rule behind the calls is not given here.
# Assays:
# [1] = tested on: Col2; assay: Cytotoxicity against human Col2 cells; assay type: functional; details: read-out: ED50 (the source's name)
# [2] = tested on: ASK; assay: Cytotoxicity against human ASK cells at 20 ug/mL; assay type: functional, cell-based
# [3] = Cytotoxicity against human multidrug-resistant KB-V1+ cells in presence of vinblastine; assay type: functional; details: read-out: ED50 (the source's name)
# [4] = Cytotoxicity against human multidrug-resistant KBV1 cells in absence of vinblastine; assay type: functional; details: KB-V1, read-out: ED50 (the source's name)
# [5] = tested on: LNCaP; assay: Cytotoxicity against hormone-dependent human LNCaP cells; assay type: functional; details: read-out: ED50 (the source's name)
# [6] = Cytotoxicity against human BC1 cells; assay type: functional; details: read-out: ED50 (the source's name)
# [7] = tested on: ZR-75-1; assay: Cytotoxicity against hormone-dependent human ZR751 cells; assay type: functional; details: read-out: ED50 (the source's name)
# [8] = tested on: Lu1; assay: Cytotoxicity against human Lu1 cells; assay type: functional; details: read-out: ED50 (the source's name)
# [9] = tested on: KB; assay: Cytotoxicity against human KB cells; assay type: functional; details: read-out: ED50 (the source's name)
# [10] = tested on: Nucleic Acid; assay: Binding affinity to DNA assessed as DNA intercalation; assay type: nucleic-acid assay
# [11] = tested on: A2780; assay: Induction of apoptosis in human p53 wild type A2780S at 1.5 uM after 24 hrs by TdT assay; assay type: functional
# Procedure, shortened: (§1)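 A2780S (p53 wild-type) and A2780R (p53 mutant) ovarian carcinoma cells were exposed for 24 h at 0–30 µM. Cells (10^6) were trypsinized and fixed in 1% methanol-free formaldehyde/PBS for 15 min on ice. They were washed twice with PBS and fixed in 80% EtOH at −20 °C for 16 h. A TdT assay (APO-Direct kit, minor modifications) then scored % apoptotic cells.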
# [12] = Inhibition of tubulin polymerization at 10 to 100 uM
# [13] = tested on: A2780; assay: Induction of apoptosis in human p53 wild type A2780S at 7.5 uM after 24 hrs by TdT assay; assay type: functional; procedure, shortened: as §1
# [14] = tested on: M109; assay: Antitumor activity against mouse M109 cells xenografted CDF1 mouse model at 8 mg/kg, ip for 5 days; assay type: functional; details: route intraperitoneal
# Procedure, shortened: (§2)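 A 2% w/v brei of M109 murine lung carcinoma was prepared in RPMI from harvested solid tumors. Female CDF1 mice (six per group) were implanted ip with 0.5 mL. Compound was given ip daily for 5 days, beginning 1 day after implantation. The endpoint was lifespan, expressed as %T/C (treated over control lifespan × 100%).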
# [15] = biological target: T1, DNA topoisomerase 1 (Homo sapiens) (UniProt P11387); assay: Inhibition of topoisomerase 1 at 10 to 100 uM
# T1 sequence (whole entry): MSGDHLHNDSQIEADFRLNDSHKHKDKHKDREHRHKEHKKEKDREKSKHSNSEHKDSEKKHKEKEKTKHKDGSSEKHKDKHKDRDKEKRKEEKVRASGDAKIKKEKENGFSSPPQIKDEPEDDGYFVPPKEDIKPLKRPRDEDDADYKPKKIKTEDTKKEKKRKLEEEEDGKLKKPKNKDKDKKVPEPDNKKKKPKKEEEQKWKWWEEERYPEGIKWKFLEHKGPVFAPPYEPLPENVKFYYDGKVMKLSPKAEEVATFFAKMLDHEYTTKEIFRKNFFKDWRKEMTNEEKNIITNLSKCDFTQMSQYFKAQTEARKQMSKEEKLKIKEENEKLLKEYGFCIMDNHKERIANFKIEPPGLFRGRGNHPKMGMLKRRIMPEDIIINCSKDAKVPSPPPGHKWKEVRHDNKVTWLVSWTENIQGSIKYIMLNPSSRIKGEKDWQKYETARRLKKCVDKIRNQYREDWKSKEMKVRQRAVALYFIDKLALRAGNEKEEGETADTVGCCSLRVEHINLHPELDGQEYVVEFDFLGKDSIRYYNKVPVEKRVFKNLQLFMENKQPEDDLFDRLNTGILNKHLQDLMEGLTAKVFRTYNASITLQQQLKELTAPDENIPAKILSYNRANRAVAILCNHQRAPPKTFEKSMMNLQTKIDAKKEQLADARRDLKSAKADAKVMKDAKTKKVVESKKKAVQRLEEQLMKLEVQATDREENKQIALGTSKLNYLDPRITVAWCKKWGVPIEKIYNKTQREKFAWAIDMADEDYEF
# [16] = tested on: A2780; assay: Induction of apoptosis in human p53 mutant A2780R at 0.15 uM after 24 hrs by TdT assay
# [17] = tested on: A2780; assay: Induction of apoptosis in human p53 wild type A2780S at 30 uM after 24 hrs by TdT assay; assay type: functional; procedure, shortened: as §1
# [18] = tested on: A2780; assay: Induction of apoptosis in human p53 […] at 30 uM after 24 hrs by TdT assay; assay type: functional; details: in the assay text read “A2780R” for “A2780S”; procedure, shortened: as §1
# [19] = tested on: A2780; assay: Induction of apoptosis in human p53 wild type A2780S at 15 uM after 24 hrs by TdT assay; assay type: functional; procedure, shortened: as §1
# [20] = tested on: A2780; assay: Induction of apoptosis in human p53 wild type A2780S at 0.15 uM after 24 hrs by TdT assay; assay type: functional; procedure, shortened: as §1
# [21] = tested on: A2780; assay: Induction of apoptosis in human p53 […] at 15 uM after 24 hrs by TdT assay; assay type: functional; details: in the assay text read “A2780R” for “A2780S”; procedure, shortened: as §1
# [22] = tested on: M109; assay: Antitumor activity against mouse M109 cells xenografted CDF1 mouse model at 24 mg/kg, ip for 5 days; assay type: functional; details: route intraperitoneal; procedure, shortened: as §2
# [23] = Inhibition of topoisomerase 2 at 10 to 100 uM
# [24] = tested on: A2780R; assay: Induction of apoptosis in human p53 mutant A2780R at 1.5 uM after 24 hrs by TdT assay
# [25] = tested on: A2780; assay: Induction of apoptosis in human p53 mutant A2780R at 7.5 uM after 24 hrs by TdT assay
# [26] = Cytotoxicity against human U373 cells; assay type: functional, U-373MG ATCC; details: U373 MG, read-out: ED50 (the source's name)
# [27] = tested on: HT; assay: Cytotoxicity against human HT cells; assay type: functional; details: read-out: ED50 (the source's name)
# [28] = tested on: A-431; assay: Cytotoxicity against human A431 cells; assay type: functional; details: read-out: ED50 (the source's name)
# [29] = Cytotoxicity against human Mel2 cells; assay type: functional; details: read-out: ED50 (the source's name)
compound,measurement,setting,value
C=C1C(=O)O[C@@H]2[C@@H]1[C@@H](O)C[C@H](C)[C@@](O)(C(=O)/C=C/C)[C@H]2OC(=O)/C(C)=C\C,EC50,[1],5.7 µg/mL
same,Activity,[2],inactive
same,EC50,[3],1.7 µg/mL
same,EC50,[4],3 µg/mL
same,EC50,[5],0.4 µg/mL
same,EC50,[6],4.2 µg/mL
same,EC50,[7],1.4 µg/mL
same,EC50,[8],2.3 µg/mL
same,EC50,[9],1.4 µg/mL
C=C1C(=O)O[C@@H]2[C@@H]1C[C@@H](O)[C@H](C)[C@@](O)(C(=O)CC(C)O)[C@H]2OC(=O)C(C)CC (stereo partly drawn),EC50,[1],8.7 µg/mL
same,Activity,[2],inactive
same,EC50,[3],> 20 µg/mL
same,EC50,[4],> 20 µg/mL
same,EC50,[5],8.1 µg/mL
same,EC50,[6],9 µg/mL
same,EC50,[8],16.8 µg/mL
same,EC50,[9],12.7 µg/mL
C=C1C(=O)O[C@@H]2[C@@H]1C[C@@H](O)[C@H](C)[C@@](O)(C(=O)/C=C/C)[C@H]2OC(=O)C(C)CC (stereo partly drawn),EC50,[1],1.1 µg/mL
same,Activity,[10],inactive
same,Activity,[11],1.27%
same,Activity,[12],inactive
same,Activity,[13],61.31%
same,Activity,[2],inactive
same,EC50,[3],1.6 µg/mL
same,T/C,[14],103%
same,Activity,[15],inactive
same,Activity,[16],0.77%
same,EC50,[4],0.9 µg/mL
same,EC50,[5],0.5 µg/mL
same,EC50,[6],0.8 µg/mL
same,Activity,[17],78.14%
same,Activity,[18],49.25%
same,EC50,[8],0.9 µg/mL
same,Activity,[19],51.67%
same,Activity,[20],1.17%
same,Activity,[21],31.87%
same,EC50,[9],1 µg/mL
same,T/C,[22],113%
same,Activity,[23],inactive
same,Activity,[24],1.66%
same,Activity,[25],2.63%
C=C1C(=O)O[C@@H]2[C@@H]1CC(=O)[C@H](C)[C@@](O)(C(=O)CC(C)OC)[C@H]2OC(=O)C(C)CC (stereo partly drawn),EC50,[1],3.1 µg/mL
same,Activity,[2],inactive
same,EC50,[3],5 µg/mL
same,EC50,[4],4 µg/mL
same,EC50,[5],0.5 µg/mL
same,EC50,[6],1.2 µg/mL
same,EC50,[8],4.4 µg/mL
same,EC50,[9],6.6 µg/mL
C=C1C(=O)O[C@@H]2[C@@H]1CC(=O)[C@H](C)[C@@](O)(C(=O)/C=C/C)[C@H]2OC(=O)C(C)CC (stereo partly drawn),EC50,[1],1.2 µg/mL
same,Activity,[2],inactive
same,EC50,[3],1.1 µg/mL
same,EC50,[4],2 µg/mL
same,EC50,[5],0.4 µg/mL
same,EC50,[6],0.5 µg/mL
same,EC50,[8],2.3 µg/mL
same,EC50,[9],1.1 µg/mL
C=C[C@@](C)(O)C[C@@H](O)/C=C(\C)CC/C=C(\C)COC(C)=O,EC50,[1],6.2 µg/mL
same,EC50,[26],6.3 µg/mL
same,Activity,[2],inactive
same,EC50,[3],> 20 µg/mL
same,EC50,[4],10.9 µg/mL
same,EC50,[5],> 20 µg/mL
same,EC50,[6],8.7 µg/mL
same,EC50,[8],> 20 µg/mL
same,EC50,[27],9.5 µg/mL
same,EC50,[9],3.5 µg/mL
C=C1C(=O)O[C@@H]2[C@@H]1C[C@@H](O)[C@H](C)[C@@](O)(C(=O)/C=C/C)[C@H]2OC(=O)/C(C)=C\C,EC50,[1],0.5 µg/mL
same,EC50,[28],0.2 µg/mL
same,EC50,[26],0.2 µg/mL
same,Activity,[2],inactive
same,EC50,[29],0.5 µg/mL
same,EC50,[3],1.3 µg/mL
same,EC50,[4],1.2 µg/mL
same,EC50,[5],0.16 µg/mL
same,EC50,[6],0.6 µg/mL
same,EC50,[7],0.2 µg/mL
same,EC50,[8],1.1 µg/mL
same,EC50,[27],0.3 µg/mL
same,EC50,[9],0.3 µg/mL
C=C1C(=O)O[C@@H]2[C@@H]1[C@H]1O[C@H]1[C@H](C)[C@@](O)(C(=O)/C=C/C)[C@H]2OC(=O)/C(C)=C\C,EC50,[1],0.8 µg/mL
same,EC50,[26],0.2 µg/mL
same,Activity,[2],inactive
same,EC50,[3],0.9 µg/mL
same,EC50,[4],0.2 µg/mL
same,EC50,[6],0.3 µg/mL
same,EC50,[8],0.5 µg/mL
same,EC50,[27],0.16 µg/mL
same,EC50,[9],0.3 µg/mL
C=C1C(=O)O[C@@H]2[C@@H]1CC[C@H](C)[C@@](O)(C(=O)/C=C/C)[C@H]2OC(=O)/C(C)=C\C,EC50,[1],0.9 µg/mL
same,EC50,[26],0.2 µg/mL
same,Activity,[2],inactive
same,EC50,[3],0.3 µg/mL
same,EC50,[4],1.6 µg/mL
same,EC50,[5],1 µg/mL
same,EC50,[6],0.8 µg/mL
same,EC50,[7],1.4 µg/mL
same,EC50,[8],0.4 µg/mL
same,EC50,[27],0.4 µg/mL
same,EC50,[9],0.4 µg/mL
COc1c(O)cc2oc(-c3ccc(O)cc3)cc(=O)c2c1O [HISPIDULIN],EC50,[1],> 20 µg/mL
same,EC50,[28],1.2 µg/mL
same,EC50,[26],8.8 µg/mL
same,Activity,[2],inactive
same,EC50,[29],14.6 µg/mL
same,EC50,[3],1.3 µg/mL
same,EC50,[4],8.7 µg/mL
same,EC50,[5],7.1 µg/mL
same,EC50,[6],> 20 µg/mL
same,EC50,[7],1.2 µg/mL
same,EC50,[8],> 20 µg/mL
same,EC50,[27],10.1 µg/mL
same,EC50,[9],18.8 µg/mL
